According to ChEMBL document CHEMBL1148330, “Synthesis and biological evaluation of 14-alkoxymorphinans. 21. Novel 4-alkoxy and 14-phenylpropoxy derivatives of the mu opioid receptor antagonist cyprodime” (J Med Chem, 2004):
pEC50, pKi: −log10 of the molar value.

Key:
Rattus norvegicus = species on record: Rattus norvegicus; test: Selectivity ratio of binding affinities between kappa opioid receptors and mu opioid receptors in rat brain membranes; type: cell membranes
Outline: (§1)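 Competitive radioligand binding in rat brain membranes: [3H]DAMGO (µ), [3H][Ile5,6]deltorphin II (δ), [3H]U69,593 (κ). Ki reported as mean ± SEM. Selectivity ratios are Ki δ/Ki µ and Ki κ/Ki µ.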

[1] = target: Opioid receptors; mu & delta (Rattus norvegicus) (UniProt P33533+P33535); test: Selectivity ratio of binding affinities between delta opioid receptors and mu opioid receptors in rat brain membranes; type: cell membranes; outline: as §1
Sequence of Opioid receptors; mu & delta (Rattus norvegicus) (P33533 whole entry, looked up): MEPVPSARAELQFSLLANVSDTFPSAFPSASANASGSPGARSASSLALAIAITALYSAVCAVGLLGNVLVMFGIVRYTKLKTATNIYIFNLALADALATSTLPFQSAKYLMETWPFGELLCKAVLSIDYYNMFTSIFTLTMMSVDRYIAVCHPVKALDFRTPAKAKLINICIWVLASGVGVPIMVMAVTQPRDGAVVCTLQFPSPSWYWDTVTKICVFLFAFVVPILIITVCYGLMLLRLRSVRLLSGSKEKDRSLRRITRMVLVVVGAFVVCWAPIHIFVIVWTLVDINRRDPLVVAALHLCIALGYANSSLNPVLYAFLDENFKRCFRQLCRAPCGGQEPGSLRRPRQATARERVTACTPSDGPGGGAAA
Sequence of Opioid receptors; mu & delta (Rattus norvegicus) (P33535 whole entry, looked up): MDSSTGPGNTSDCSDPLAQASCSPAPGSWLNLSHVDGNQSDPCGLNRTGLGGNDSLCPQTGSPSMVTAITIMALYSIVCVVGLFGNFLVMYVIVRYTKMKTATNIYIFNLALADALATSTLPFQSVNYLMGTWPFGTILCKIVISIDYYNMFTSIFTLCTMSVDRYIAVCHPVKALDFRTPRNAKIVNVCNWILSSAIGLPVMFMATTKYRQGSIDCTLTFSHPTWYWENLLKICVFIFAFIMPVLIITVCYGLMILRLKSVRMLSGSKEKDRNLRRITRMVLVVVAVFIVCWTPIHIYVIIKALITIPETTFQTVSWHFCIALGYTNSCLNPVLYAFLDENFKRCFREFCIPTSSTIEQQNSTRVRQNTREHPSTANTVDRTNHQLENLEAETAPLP

[2] = target: T1, Kappa-type opioid receptor (Homo sapiens, UniProt P41145); test: Antagonistic activity against recombinant human Opioid receptor kappa 1 expressed in CHO cells when incubated with U69,593; type: functional, cell-based
T1 sequence (P41145 whole entry): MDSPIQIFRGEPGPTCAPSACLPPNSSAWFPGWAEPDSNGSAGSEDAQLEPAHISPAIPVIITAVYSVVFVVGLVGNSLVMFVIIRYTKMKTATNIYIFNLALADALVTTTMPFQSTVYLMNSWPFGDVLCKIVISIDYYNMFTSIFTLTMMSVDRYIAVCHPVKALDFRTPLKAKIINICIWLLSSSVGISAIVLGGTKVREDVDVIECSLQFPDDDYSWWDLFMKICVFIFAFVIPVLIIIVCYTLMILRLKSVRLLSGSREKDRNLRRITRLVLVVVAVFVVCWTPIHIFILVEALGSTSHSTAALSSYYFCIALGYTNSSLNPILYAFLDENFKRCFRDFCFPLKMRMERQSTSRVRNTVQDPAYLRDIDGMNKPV
Outline: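 Membranes from CHO cells stably expressing the human κ opioid receptor, incubated with the agonist U69,593 in the presence of varying concentrations of compound. Antagonist Ke values reported as mean ± SEM.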

Mu-type opioid receptor [3] = target: Mu-type opioid receptor (Rattus norvegicus, UniProt P33535); test: Binding affinity determined by displacing [3H]DAMGO from Opioid receptor mu 1 in rat brain membranes; type: cell membranes; outline: as §1
Sequence of Mu-type opioid receptor (Rattus norvegicus, UniProt P33535) (P33535 whole entry): as the sequence (P33535 whole entry, looked up) above

[4] = target: T2, Delta-type opioid receptor (Homo sapiens, UniProt P41143); test: Concentration necessary to produce 50% of the Emax value, i.e. to stimulate [35S]GTP-gamma-S, binding to recombinant human opioid receptor delta 1 expressed in CHO cells; type: functional, cell-based
T2 sequence (P41143 whole entry): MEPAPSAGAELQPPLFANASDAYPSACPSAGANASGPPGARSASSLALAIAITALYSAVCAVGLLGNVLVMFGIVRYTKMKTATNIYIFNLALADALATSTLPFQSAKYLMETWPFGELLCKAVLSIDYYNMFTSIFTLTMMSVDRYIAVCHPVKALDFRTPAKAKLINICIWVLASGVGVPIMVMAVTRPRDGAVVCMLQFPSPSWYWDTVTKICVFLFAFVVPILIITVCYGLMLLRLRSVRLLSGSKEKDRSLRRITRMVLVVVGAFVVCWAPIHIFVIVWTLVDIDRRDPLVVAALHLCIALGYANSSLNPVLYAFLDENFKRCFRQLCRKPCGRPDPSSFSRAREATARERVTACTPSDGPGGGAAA
Outline: (§2)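 Membranes from CHO cells stably expressing human µ, δ or κ opioid receptor, incubated with varying concentrations of compound in a [35S]GTPγS binding assay. Emax is % maximal stimulation of [35S]GTPγS binding. EC50 is the concentration giving 50% of the Emax value. Mean ± SEM.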

[5] = target: T2, Delta-type opioid receptor; test: Percent maximal stimulation of [35S]GTP-gamma-S, binding to recombinant human opioid receptor delta 1 expressed in CHO cells; type: functional, cell-based; outline: as §2
[6] = target: T1, Kappa-type opioid receptor; test: Concentration necessary to produce 50% of the Emax value, i.e. to stimulate [35S]GTP-gamma-S, binding to recombinant human Opioid receptor kappa 1 expressed in CHO cells; type: functional, cell-based; outline: as §2
[7] = target: Kappa-type opioid receptor (Rattus norvegicus, UniProt P34975); test: Binding affinity determined by displacing [3H]U69,593 from Opioid receptor kappa 1 in rat brain membranes; type: cell membranes; outline: as §1
Sequence of Kappa-type opioid receptor (Rattus norvegicus, UniProt P34975) (P34975 whole entry): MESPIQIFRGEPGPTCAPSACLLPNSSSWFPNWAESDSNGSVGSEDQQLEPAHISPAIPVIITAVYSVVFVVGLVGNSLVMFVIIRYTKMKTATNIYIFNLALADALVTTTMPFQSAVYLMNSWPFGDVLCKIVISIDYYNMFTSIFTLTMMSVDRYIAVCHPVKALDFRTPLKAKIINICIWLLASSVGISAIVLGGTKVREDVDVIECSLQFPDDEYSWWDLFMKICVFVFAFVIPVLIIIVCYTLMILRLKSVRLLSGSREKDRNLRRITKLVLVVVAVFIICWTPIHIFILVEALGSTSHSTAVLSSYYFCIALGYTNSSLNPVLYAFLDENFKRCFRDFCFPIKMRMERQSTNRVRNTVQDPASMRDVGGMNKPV

Mu-type opioid receptor [8] = target: T3, Mu-type opioid receptor (Homo sapiens, UniProt P35372); conditions: CHO
T3 sequence (P35372 whole entry): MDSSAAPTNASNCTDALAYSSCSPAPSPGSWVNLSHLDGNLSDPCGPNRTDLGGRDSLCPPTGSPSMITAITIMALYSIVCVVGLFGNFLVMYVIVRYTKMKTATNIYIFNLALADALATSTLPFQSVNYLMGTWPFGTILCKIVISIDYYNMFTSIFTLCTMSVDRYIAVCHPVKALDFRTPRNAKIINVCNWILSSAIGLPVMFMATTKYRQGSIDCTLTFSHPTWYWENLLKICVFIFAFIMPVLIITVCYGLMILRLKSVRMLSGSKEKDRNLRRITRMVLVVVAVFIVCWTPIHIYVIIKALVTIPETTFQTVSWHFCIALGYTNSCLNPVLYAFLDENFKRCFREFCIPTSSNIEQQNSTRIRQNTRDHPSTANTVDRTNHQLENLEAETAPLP

Mu-type opioid receptor [9] = target: T3, Mu-type opioid receptor; test: Concentration necessary to produce 50% of the Emax value, i.e. to stimulate [35S]GTP-gamma-S, binding to recombinant human Opioid receptor mu 1 expressed in CHO cells; type: functional, cell-based; outline: as §2
Mus musculus [10] = test: Effective dose (sc) required for antinociceptive potency in vivo in the tail-flick (TF) test in mice; type: functional
[11] = target: T1, Kappa-type opioid receptor; test: Percent maximal stimulation of [35S]GTP-gamma-S, binding to recombinant human Opioid receptor kappa 1 expressed in CHO cells; type: functional, cell-based; outline: as §2
Mus musculus [12] = test: Effective dose (sc) required for antinociceptive potency in vivo in the paraphenylquinone writhing (PPQ) test in mice; type: functional
Mus musculus [13] = test: Effective dose (sc) required for antinociceptive potency in vivo in the hotplate (HP) test in mice; type: functional
Mu-type opioid receptor [14] = target: T3, Mu-type opioid receptor; test: Percent maximal stimulation of [35S]GTP-gamma-S, binding to recombinant human Opioid receptor mu 1 expressed in CHO cells; type: functional, cell-based; outline: as §2

| Compound | Selectivity ratio (Rattus norvegicus) | Selectivity ratio [1] | Ke [2] [nM] | pKi (Mu-type opioid receptor [3]) | pEC50 [4] | Emax [5] [%] | pEC50 [6] | pKi [7] | Ke (Mu-type opioid receptor [8]) [nM] | pEC50 (Mu-type opioid receptor [9]) | ED50 (Mus musculus [10]) [mg/kg] | Emax [11] [%] | ED50 (Mus musculus [12]) [mg/kg] | ED50 (Mus musculus [13]) [mg/kg] | Emax (Mu-type opioid receptor [14]) [%] |
| --- | --- | --- | --- | --- | --- | --- | --- | --- | --- | --- | --- | --- | --- | --- | --- |
| CCCCOc1cccc2c1[C@]13CCN(CC4CC4)[C@H](C2)[C@]1(OC)CCC(=O)C3 | 19 | 55 | 120 | 4.86 | 5.79 | 22 | < 5.00 | 3.58 | 11.1 | < 5.00 |  |  |  |  |  |
| CCCCOc1cccc2c1[C@]13CCN(CC4CC4)[C@H](C2)[C@]1(OCCCc1ccccc1)CCC(=O)C3 | 10 | 16 |  | 4.83 |  |  |  | 3.82 |  |  |  |  |  |  |  |
| O=C1CC[C@@]2(OCCCc3ccccc3)[C@H]3Cc4cccc(O)c4[C@@]2(CCN3CC2CC2)C1 | 15 | 13 |  | 6.40 | 8.10 | 49 | 8.35 | 5.23 |  | 8.46 | 0.05 | 45.8 | 0.0014 | 0.04 | 35 |
| O=C1CC[C@@]2(OCCCc3ccccc3)[C@H]3Cc4cccc5c4[C@@]2(CCN3CC2CC2)C1O5 (some centres undefined) | 27 | 55 | 8.54 | 6.08 | 7.06 | 17 | < 5.00 | 4.64 |  | 8.01 | 0.187 |  | 0.0094 | 0.68 | 43 |
| CO[C@@]12CCC(=O)[C@]3(C)Oc4c(O)ccc5c4[C@@]31CCN(C)[C@@H]2C5 |  |  |  |  |  |  |  |  |  |  | 0.03 |  | 0.009 | 0.03 |  |
| CO[C@@]12CCC(=O)C[C@@]13CCN(CC1CC1)[C@@H]2Cc1cccc(OCc2ccccc2)c13 | 4.9 | 18 |  | 4.94 |  |  |  | 4.25 |  |  |  |  |  |  |  |
| COc1cccc2c1[C@]13CCN(CC4CC4)[C@H](C2)[C@]1(OC)CCC(=O)C3 [CYPRODIME] | 10 | 39 | 26.1 | 4.97 | 5.96 | 18 | 6.93 | 3.96 | 12.4 |  |  | 18.8 |  |  | 33 |
| CCCCCCOc1cccc2c1[C@]13CCN(CC4CC4)[C@H](C2)[C@]1(OC)CCC(=O)C3 | 9.8 | 26 |  | 4.35 |  |  |  | 3.36 |  |  |  |  |  |  |  |
| CO[C@@]12CCC(=O)C[C@@]13CCN(CC1CC1)[C@@H]2Cc1cccc(OCCCc2ccccc2)c13 | 4.8 | 33 |  | 4.36 |  |  |  | 3.68 |  |  |  |  |  |  |  |
| COc1cccc2c1[C@]13CCN(CC4CC4)[C@H](C2)[C@]1(OCCCc1ccccc1)CCC(=O)C3 | 22 | 50 | 2.52 | 6.47 | 7.69 | 22 | < 5.00 | 5.13 |  | 8.71 | 0.28 |  | 0.06 | 0.3 | 35 |
